Active and inactive are the calls of the source. The rule behind the calls is not given here. Non-standard residues stand in square brackets, D forms with d. Residues, ends and D or L forms follow the SMILES beside them. NMeF = CN[C@@H](Cc1ccccc1)C(=O)O; NMeE = CN[C@@H](CCC(=O)O)C(=O)O; NMeQ = CN[C@@H](CCC(N)=O)C(=O)O; NMeK = CN[C@@H](CCCCN)C(=O)O; NMeM = CN[C@@H](CCSC)C(=O)O
Experiments:
[1] = organism: Homo sapiens; assay: Metabolic stability in aqueous ammonium carbonate solution assessed as trypsin/chymotrypsin (unknown origin)-mediated drug degradation by measuring half life at 0.05 ug/ml incubated in shaking conditions and measured for 24 hrs by RP-HPLC analysis
[2] = Agonist activity at ComD1 receptor in Streptococcus pneumoniae D39 harboring pcomX/lacZ reporter gene incubated for 30 mins by ONPG based beta-galactosidase assay
In short: (§1)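 Dose-response in wild-type lacZ reporter strains (comX promoter; D39 for ComD1, TIGR4 for ComD2) producing native CSP. Peptides tested over a range of concentrations. β-gal read-out (Miller units) normalized to native CSP. EC50 reported with 95% confidence interval.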

[3] = Metabolic stability in aqueous ammonium carbonate solution assessed as trypsin/chymotrypsin (unknown origin)-mediated drug degradation by measuring half life at 0.05 ug/ml incubated in shaking conditions in presence of trypsin/chymotrpsin and measured for 48 hrs by RP-HPLC analysis; type: ADME; details: human
[4] = Antagonist activity at ComD1 receptor in Streptococcus pneumoniae D39 harboring pcomX/lacZ reporter gene assessed as inhibiton of CSP1-stimulated maximum signal preincubated for 30 mins followed by 50 nM CSP1 addition by ONPG based beta-galactosidase assay
In short: (§2)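 Comx-lacZ β-gal reporter inhibition in D39 (ComD1, CSP1 50 nM) or TIGR4 (ComD2, CSP2 250 nM). Peptides tested over a range of concentrations against the stimulating CSP. Miller units normalized to CSP alone. IC50 given with 95% confidence interval.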

[5] = Metabolic stability in human plasma at 0.33 mM measured for 3 hrs by RP-HPLC analysis; type: ADME, cell-free; details: 330 µM
[6] = Antagonist activity at ComD2 receptor in Streptococcus pneumoniae TIGR4 harboring pcomX/lacZ reporter gene assessed as inhibition of CSP2-stimulated maximum signal preincubated for 30 mins followed by 250 nM native CSP2 addition by ONPG based beta-galactosidase assay; in short: as §2
[7] = Metabolic stability in human plasma assessed as half-life at 0.33 mM measured for 3 hrs by RP-HPLC analysis; type: ADME, cell-free
[8] = tested on: Streptococcus pneumoniae D39; assay: Agonist activity at ComD1 receptor in Streptococcus pneumoniae D39 harboring pcomX/lacZ reporter gene at 10 uM incubated for 30 mins by ONPG based beta-galactosidase assay relative to native CSP1
In short: (§3)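 Single-dose screen of synthetic peptide at 10 μM in wild-type reporter strains (D39 for ComD1, TIGR4 for ComD2) producing their own CSP and carrying lacZ under the comX promoter. β-gal activity in Miller units normalized to native CSP (CSP1 or CSP2, 100%); DMSO 0%. Triplicates over three separate trials.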

[9] = tested on: Streptococcus pneumoniae TIGR4; assay: Agonist activity at ComD2 receptor in Streptococcus pneumoniae TIGR4 harboring pcomX/lacZ reporter gene at 10 uM incubated for 30 mins by ONPG based beta-galactosidase assay relative to native CSP2; in short: as §3
[10] = Agonist activity at ComD2 receptor in Streptococcus pneumoniae TIGR4 harboring pcomX/lacZ reporter gene incubated for 30 mins by ONPG based beta-galactosidase assay; in short: as §1
[11] = tested on: Streptococcus pneumoniae D39; assay: Antagonist activity at ComD1 receptor in Streptococcus pneumoniae D39 harboring pcomX/lacZ reporter gene assessed as inhibiton of CSP1-stimulated maximum signal at 10 uM preincubated for 30 mins followed by 50 nM CSP1 addition by ONPG based beta-galactosidase assay relative to native CSP1
In short: (§4)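 Inhibition screen: peptides at 10 μM against CSP1 50 nM (D39, ComD1) or CSP2 250 nM (TIGR4, ComD2), in comX-lacZ reporter strains. β-gal Miller units normalized to CSP alone (100%) and DMSO (0%). Triplicates over three separate trials.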

[12] = tested on: Streptococcus pneumoniae TIGR4; assay: Antagonist activity at ComD2 receptor in Streptococcus pneumoniae TIGR4 harboring pcomX/lacZ reporter gene assessed as inhibition of CSP2-stimulated maximum signal at 10 uM preincubated for 30 mins followed by 250 nM CSP2 addition by ONPG based beta-galactosidase assay relative to native CSP2; in short: as §4
[13] = Solubility of the compound in ammonium carbonate solution at pH 8; type: physicochemical; details: buffer

## CC[C@H](C)[C@H](NC(=O)[C@H](Cc1ccccc1)NC(=O)[C@H](CC(=O)O)NC(=O)[C@H](CCCNC(=N)N)NC(=O)[C@H](Cc1ccccc1)NC(=O)[C@H](Cc1ccccc1)NC(=O)[C@H](CCCCN)NC(=O)[C@H](CO)NC(=O)[C@H](CC(C)C)NC(=O)[C@H](CCCNC(=N)N)NC(=O)[C@H](CCSC)NC(=O)[C@@H](N)CCC(=O)O)C(=O)N[C@@H](CC(C)C)C(=O)N[C@@H](CCC(N)=O)C(=O)N[C@@H](CCCNC(=N)N)C(=O)N[C@@H](CCCCN)C(=O)N[C@@H](CCCCN)C(=O)O
[1]
  T1/2: 1.5 h
[2]
  EC50: 10 nM

## CC[C@H](C)[C@H](NC(=O)[C@H](Cc1ccccc1)NC(=O)[C@H](CC(=O)O)NC(=O)[C@H](CCCNC(=N)N)NC(=O)[C@H](Cc1ccccc1)NC(=O)[C@H](Cc1ccccc1)NC(=O)[C@H](CCCCN)N(C)C(=O)[C@H](CO)NC(=O)[C@H](CC(C)C)NC(=O)[C@H](CCCNC(=N)N)NC(=O)[C@H](CCSC)NC(=O)[C@H](C)N)C(=O)N[C@@H](CC(C)C)C(=O)N(C)[C@@H](CCC(N)=O)C(=O)N[C@@H](CCCNC(=N)N)C(=O)N[C@@H](CCCCN)C(=O)N[C@@H](CCCCN)C(=O)O
[3]
  half-life at 0.05 ug/ml: 6 h
[4]
  IC50: 360 nM
[5]
  Stability: Unstable

## CC[C@H](C)[C@H](NC(=O)[C@H](CCCNC(=N)N)NC(=O)[C@H](CCSC)NC(=O)[C@H](C)N)C(=O)N[C@@H](CO)C(=O)N[C@@H](CCCNC(=N)N)C(=O)N[C@H](C(=O)N[C@H](C(=O)N[C@@H](CC(C)C)C(=O)N[C@H](CC(=O)O)C(=O)N[C@@H](Cc1ccccc1)C(=O)N[C@@H](CC(C)C)C(=O)N(C)[C@@H](Cc1ccccc1)C(=O)N[C@@H](CC(C)C)C(=O)N[C@@H](CCCNC(=N)N)C(=O)N[C@@H](CCCCN)C(=O)N[C@@H](CCCCN)C(=O)O)[C@@H](C)CC)[C@@H](C)CC
[6]
  IC50: 64 nM
[3]
  half-life at 0.05 ug/ml: 4 h
[4]
  IC50: > 1000 nM
[5]
  Stability: Unstable

## CC[C@H](C)[C@H](NC(=O)[C@H](Cc1ccccc1)NC(=O)[C@H](CC(=O)O)NC(=O)[C@H](CCCNC(=N)N)NC(=O)[C@H](Cc1ccccc1)NC(=O)[C@H](Cc1ccccc1)NC(=O)[C@H](CCCCN)NC(=O)[C@H](CO)NC(=O)[C@H](CC(C)C)NC(=O)[C@H](CCCNC(=N)N)NC(=O)[C@H](CCSC)NC(=O)[C@@H](N)CCC(=O)O)C(=O)N[C@@H](CC(C)C)C(=O)N(C)[C@@H](CCC(N)=O)C(=O)N[C@@H](CCCNC(=N)N)C(=O)O (H-EMRLSKFFRDFIL[NMeQ]R-OH)
[7]
  half-life at 330 µM: 2 h
[8]
  Activity: > 75%
[9]
  Activity: inactive
[2]
  EC50: 68 nM
[3]
  half-life at 0.05 ug/ml: 6 h

## CC[C@H](C)[C@H](NC(=O)[C@H](Cc1ccccc1)NC(=O)[C@H](CC(=O)O)NC(=O)[C@H](CCCNC(=N)N)NC(=O)[C@H](Cc1ccccc1)NC(=O)[C@H](Cc1ccccc1)N(C)C(=O)[C@H](CCCCN)NC(=O)[C@H](CO)NC(=O)[C@H](CC(C)C)NC(=O)[C@H](CCCNC(=N)N)NC(=O)[C@H](CCSC)NC(=O)[C@@H](N)CCC(=O)O)C(=O)N[C@@H](CC(C)C)C(=O)N[C@@H](CCC(N)=O)C(=O)N[C@@H](CCCNC(=N)N)C(=O)O (H-EMRLSK[NMeF]FRDFILQR-OH)
[7]
  half-life at 330 µM: < 0.5 h
[8]
  Activity: > 75%
[9]
  Activity: inactive
[2]
  EC50: 280 nM
[3]
  half-life at 0.05 ug/ml: > 48 h

## CC[C@H](C)[C@H](NC(=O)[C@H](Cc1ccccc1)NC(=O)[C@H](CC(=O)O)NC(=O)[C@H](CCCNC(=N)N)NC(=O)[C@H](Cc1ccccc1)NC(=O)[C@H](Cc1ccccc1)NC(=O)[C@H](CCCCN)N(C)C(=O)[C@H](CO)NC(=O)[C@H](CC(C)C)NC(=O)[C@H](CCCNC(=N)N)NC(=O)[C@H](CCSC)NC(=O)[C@@H](N)CCC(=O)O)C(=O)N[C@@H](CC(C)C)C(=O)N[C@@H](CCC(N)=O)C(=O)N[C@@H](CCCNC(=N)N)C(=O)O (H-EMRLS[NMeK]FFRDFILQR-OH)
[7]
  half-life at 330 µM: < 0.5 h
[8]
  Activity: > 75%
[9]
  Activity: inactive
[10]
  EC50: > 1000 nM
[2]
  EC50: 65 nM
[3]
  half-life at 0.05 ug/ml: > 48 h

## CC[C@H](C)[C@H](NC(=O)[C@H](CCCNC(=N)N)NC(=O)[C@H](CCSC)N(C)C(=O)[C@@H](N)CCC(=O)O)C(=O)N[C@@H](CO)C(=O)N[C@@H](CCCNC(=N)N)C(=O)N[C@H](C(=O)N[C@H](C(=O)N[C@@H](CC(C)C)C(=O)N[C@@H](CC(=O)O)C(=O)N[C@@H](Cc1ccccc1)C(=O)N[C@@H](CC(C)C)C(=O)N[C@@H](Cc1ccccc1)C(=O)O)[C@@H](C)CC)[C@@H](C)CC (H-E[NMeM]RISRIILDFLF-OH)
[8]
  Activity: inactive
[11]
  inhibition: inactive
[12]
  inhibition: > 50%
[6]
  IC50: > 1000 nM
[13]
  solubility: Insoluble

## CC[C@H](C)[C@H](NC(=O)[C@H](CCCNC(=N)N)NC(=O)[C@H](CCSC)NC(=O)[C@H](CCC(=O)O)NC)C(=O)N[C@@H](CO)C(=O)N[C@@H](CCCNC(=N)N)C(=O)N[C@H](C(=O)N[C@H](C(=O)N[C@@H](CC(C)C)C(=O)N[C@@H](CC(=O)O)C(=O)N[C@@H](Cc1ccccc1)C(=O)N[C@@H](CC(C)C)C(=O)N[C@@H](Cc1ccccc1)C(=O)O)[C@@H](C)CC)[C@@H](C)CC (H-[NMeE]MRISRIILDFLF-OH)
[8]
  Activity: inactive
[11]
  inhibition: inactive
[12]
  inhibition: > 50%
[6]
  IC50: > 1000 nM
[13]
  solubility: Insoluble
